From article PMC9137328 (Bioorganic chemistry, 2020)
“Also recorded” adds a separate entry of the source. Like-named read-outs stand apart in the source and are kept apart here.

What was measured:
[1] = biological target: T1, ERRα (Homo sapiens, UniProt P11474); test: Cell-based; settings: for ERRα activity (in words): HEK293 co-transfection luciferase
T1 sequence (P11474 1-423): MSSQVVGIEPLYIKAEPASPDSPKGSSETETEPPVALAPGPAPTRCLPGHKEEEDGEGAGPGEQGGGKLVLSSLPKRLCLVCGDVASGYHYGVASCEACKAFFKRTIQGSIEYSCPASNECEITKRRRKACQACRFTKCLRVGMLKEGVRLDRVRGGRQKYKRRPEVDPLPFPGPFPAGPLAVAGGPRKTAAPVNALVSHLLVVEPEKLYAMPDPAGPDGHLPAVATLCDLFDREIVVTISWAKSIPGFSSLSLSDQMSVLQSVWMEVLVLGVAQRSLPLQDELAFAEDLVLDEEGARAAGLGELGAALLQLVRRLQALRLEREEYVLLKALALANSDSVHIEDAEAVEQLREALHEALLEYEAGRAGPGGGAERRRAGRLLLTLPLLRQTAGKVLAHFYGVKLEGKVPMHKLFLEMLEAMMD

[2] = biological target: T2, ERRγ (Homo sapiens, UniProt P62508); test: Cell-based; settings: for ERRγ activity (in words): HEK293 co-transfection luciferase
T2 sequence (P62508 1-458): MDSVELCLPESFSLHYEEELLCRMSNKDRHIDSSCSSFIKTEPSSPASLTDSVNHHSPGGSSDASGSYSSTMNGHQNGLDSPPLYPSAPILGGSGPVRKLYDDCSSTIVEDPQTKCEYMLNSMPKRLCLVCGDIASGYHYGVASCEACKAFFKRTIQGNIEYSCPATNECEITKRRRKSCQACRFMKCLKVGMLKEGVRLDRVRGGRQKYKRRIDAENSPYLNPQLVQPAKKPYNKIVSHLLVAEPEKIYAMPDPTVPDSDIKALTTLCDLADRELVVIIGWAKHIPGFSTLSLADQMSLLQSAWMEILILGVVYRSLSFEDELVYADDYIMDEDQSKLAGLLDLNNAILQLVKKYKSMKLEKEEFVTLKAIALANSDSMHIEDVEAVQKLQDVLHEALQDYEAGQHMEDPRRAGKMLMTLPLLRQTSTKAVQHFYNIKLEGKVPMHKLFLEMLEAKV

[3] = biological target: T3, ERRβ (Homo sapiens, UniProt O95718); test: Cell-based co-transfection ERR responsive luciferase reporter assay, ERRβ
T3 sequence (O95718 1-433): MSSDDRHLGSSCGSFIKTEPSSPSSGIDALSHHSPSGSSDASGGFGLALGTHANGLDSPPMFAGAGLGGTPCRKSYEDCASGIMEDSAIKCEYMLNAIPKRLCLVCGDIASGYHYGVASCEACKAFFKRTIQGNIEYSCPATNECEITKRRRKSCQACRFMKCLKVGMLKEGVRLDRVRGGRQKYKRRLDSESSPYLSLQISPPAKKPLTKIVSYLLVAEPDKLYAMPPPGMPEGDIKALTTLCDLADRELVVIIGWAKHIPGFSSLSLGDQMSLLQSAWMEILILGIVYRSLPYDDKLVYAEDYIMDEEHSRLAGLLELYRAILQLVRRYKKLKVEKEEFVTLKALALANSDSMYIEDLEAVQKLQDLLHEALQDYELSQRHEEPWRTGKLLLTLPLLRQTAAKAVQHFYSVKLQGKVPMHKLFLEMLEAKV

[4] = test system: C2C12 cells; test: Cell viability assay, FITC Annexin V/PI flow cytometry; format: cell-based; settings: 1 and 10 μM, 24 h
How it was run: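 C2C12 mouse myoblasts were kept in DMEM with 10% FBS and 1% L-glutamine. They were seeded at 2.5 million cells per well and grown 24 h to confluence. Cells were exposed 24 h to test compound in DMSO at 1 or 10 μM, with a DMSO-only control, in triplicate. Harvested cells were stained with FITC-Annexin V and propidium iodide and analysed by flow cytometry for live/dead cells.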

[5] = biological target: T1, ERRα; settings: cited from earlier work
[6] = biological target: T2, ERRγ; settings: cited from earlier work
[7] = biological target: T3, ERRβ; settings: cited from earlier work
[8] = test system: ERR target genes PGC-1α, PGC-1β, CPT1α and PDK4; test: Gene expression; format: cell-based, mouse; settings: C2C12 cells, 1 μM of tested compounds, 24 h
How it was run: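 Confluent C2C12 myoblasts (DMEM, 10% FBS, 1% L-glutamine; 2.5 million cells per well) were treated 24 h with test compound in DMSO or with DMSO vehicle, in triplicate groups. Total RNA was column-extracted and 1 μg was reverse-transcribed. Transcripts were quantified by SYBR qPCR, with samples run in duplicate. Relative expression was calculated by ΔΔCt against 36b4 as the reference gene.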

Structure (SMILES): O=C(NN=Cc1ccccc1O)c1ccccc1 [Compound 13]
- ERRα activity (in words) [1]: completely inactive
- ERRγ activity (in words) [2]: completely inactive

Structure (SMILES): CN(C)c1ccc(C=NNC(=O)c2ccccc2)cc1 [Compound 11]
- ERRα activity (in words) [1]: no ERRα activity; also recorded: inactive
- ERRγ activity (in words) [2]: activity was regained

Structure (SMILES): O=C(N/N=C/c1ccccc1O)c1ccccc1O [Compound 36]
- ERRγ activity (in words) [2]: inactive

Structure (SMILES): O=C(NN=Cc1ccnc2ccccc12)c1ccccc1 [Compound 46, quinolin-4-ylmethylene benzohydrazide]
- IC50 [1]: 4580 nM

Structure (SMILES): O=C(NN=Cc1ccccc1)c1ccccc1O [Compound 19]
- ERRα activity (in words) [1]: moderately potent
- ERRγ activity (in words) [2]: moderately potent

Structure (SMILES): O=C(N/N=C/c1ccccc1[N+](=O)[O-])c1ccccc1 [Compound 34]
- ERRα activity (in words) [1]: completely inactive
- ERRγ activity (in words) [2]: completely inactive

Structure (SMILES): O=C(NN=Cc1ccccc1O)c1ccc(Cl)cc1 [Compound 31]
- ERRα activity (in words) [1]: weak activity
- ERRγ activity (in words) [2]: weak activity

Structure (SMILES): O=C(NN=Cc1ccccc1)c1ccccc1 [Compound 10]
- ERRα activity (in words) [1]: complete loss of activity; also recorded: completely inactive
- ERRγ activity (in words) [2]: complete loss of activity; also recorded: completely inactive

Structure (SMILES): Cc1ccc(C(=O)N/N=C/c2ccccc2O)cc1 [Compound 33, (E)-N’-(2-Hydroxybenzylidene)-4-methylbenzohydrazide]
- EC50 [1]: 483 nM
- EC50 [2]: 235 nM
- EC50 [3]: 123 nM

Structure (SMILES): Cc1ccccc1C(=O)NN=Cc1ccccc1 [Compound 23]
- ERRα activity (in words) [1]: no activity

Structure (SMILES): O=C(NN=Cc1ccccc1)c1ccc(Br)cc1 [Compound 21]
- ERRα activity (in words) [1]: completely lost ERRα activity; also recorded: inactive
- ERRγ activity (in words) [2]: moderate ERRγ activity; also recorded: very weak

Structure (SMILES): Cc1ccccc1C(=O)N/N=C/c1ccccc1O [Compound 29, (E)-N’-(2-Hydroxybenzylidene)-2-methylbenzohydrazide]
- EC50 [1]: 453 nM
- EC50 [2]: 254 nM
- Cell viability / signs of toxicity [4]: No signs of toxicity; also recorded: did not show signs of toxicity
- EC50 [3]: 583 nM

Structure (SMILES): O=C(N/N=C/c1ccccc1O)c1ccccc1O [Compound 27, (E)-2-Hydroxy-N’-(2-hydroxybenzylidene)benzohydrazide]
- EC50 [1]: 378 nM
- activity toward ERRα, folds higher than ERRβ ([1]; from EC50 values): ≈ 2 folds
- selectivity toward ERRα over ERRγ ([1]; from EC50 values): > 4 fold
- EC50 [2]: 1650 nM
- Cell viability / signs of toxicity [4]: No signs of toxicity; also recorded: did not show signs of toxicity
- EC50 [3]: 772 nM

Structure (SMILES): O=C(N/N=C/c1ccccc1[N+](=O)[O-])c1ccc([N+](=O)[O-])cc1 [Compound 38, (E)-4-Nitro-N’-(2-nitrobenzylidene)benzohydrazide]
- EC50 [1]: 646 nM
- fold decrease in potency against ERRα ([1]; compared to 16): ≈ 1.5 fold
- EC50 [2]: 260 nM

Structure (SMILES): CC(C)c1ccc(/C=N/NC(=O)c2ccc(O)cc2)cc1 [GSK4716 (6)]
- ERRα activity (in words) [1]: very weak activity
- reported activity on ERRα [5]: no observed activity
- EC50 ([3]; read-out: ERRβ EC50, agonism, co-transfection luciferase reporter): 280 nM
- reported activity on ERRγ [6]: agonist
- reported activity on ERRβ [7]: agonist

Structure (SMILES): Cc1ccc(C(=O)N/N=C/c2ccccc2)cc1 [Compound 24, (E)-N’-Benzylidene-4-methylbenzohydrazide]
- PDK4 transcription [8]: potently upregulated
- mRNA levels of PGC-1α [8]: increase the mRNA levels
- mRNA levels of PGC-1β [8]: increase the mRNA levels
- Cell viability / signs of toxicity [4]: No signs of toxicity; also recorded: did not show signs of toxicity
- EC50 [3]: 162 nM

Structure (SMILES): O=C(N/N=C/c1cccs1)c1ccccc1 [Compound 42, (E)-N’-(Thiophen-2-ylmethylene)benzohydrazide]
- ERRα activity (in words) [1]: weak agonistic effect
- ERRγ activity (in words) [2]: weak agonistic effect
- PDK4 transcription [8]: potently upregulated
- mRNA levels of PGC-1α [8]: increase the mRNA levels
- mRNA levels of PGC-1β [8]: increase the mRNA levels
- Cell viability / signs of toxicity [4]: No signs of toxicity; also recorded: did not show signs of toxicity
- EC50 [3]: 1190 nM
- activity toward ERRβ, folds higher than ERRα ([3]; from EC50 values): 1.8 folds

Structure (SMILES): COc1ccc(/C=N/NC(=O)c2ccc(Br)cc2)cc1 [Compound 35, (E)-4-Bromo-N’-(4-methoxybenzylidene)benzohydrazide]
- EC50 [1]: 540 nM
- EC50 [2]: 398 nM
- PDK4 transcription [8]: potently upregulated
- mRNA levels of PGC-1α [8]: increased the mRNA levels

Structure (SMILES): O=C(N/N=C/c1ccccc1[N+](=O)[O-])c1ccccc1 [Compound 16, (E)-N’-(2-Nitrobenzylidene)benzohydrazide]
- fold more potent toward ERRα than 14 ([1]; compared to 14): ≈ 17 fold
- fold increase in potency toward ERRα compared to 15 ([1]; compared to 15): > 6 fold
- selectivity toward ERRγ over ERRα ([2]; from EC50 values): 1.6 fold
- PDK4 transcription [8]: potently upregulated
- expression of CPT1α [8]: significantly increased the expression
